In brackets after ≈: the same amount, converted by molar mass.
Experiments:
Rattus norvegicus [1] = species on record: Rattus norvegicus; assay: Evaluated for its antioxidative effect using the thiobarbituric acid (TBA) method in rat; format: functional
Method in brief: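 Test sample in 67 mM phosphate buffer pH 7.4 mixed with 10% male Wistar rat (300–400 g) forebrain homogenate. Shaken 1 h at 37 °C, deproteinated with 20% TCA. Supernatant heated 10 min at 100 °C with 1.2% thiobarbiturate; absorbance read at 532 nm.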

Rattus norvegicus [2] = species on record: Rattus norvegicus; assay: Inhibitory effects on passive cutaneous anaphylaxis in rats at a dose of 1 mg/site; format: functional
Method in brief: (§1)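 Male SD rats, eight per group, sensitized intradermally at two dorsal sites with 0.05 mL anti-ovalbumin rat IgE serum diluted 1:8 in 0.9% saline. Compound applied topically to those sites 5 h before iv challenge 48 h later with 2 mg ovalbumin plus 5 mg Evans blue in 1 mL. Extravasated dye measured 30 min later; percent inhibition versus control group.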

Mus musculus [3] = assay: Evaluated for its inhibitory effects on 12-O-tetradecanoylphorbol-13-acetate (TPA) -induced edema in mouse ear at a dose of 100 ug/site; format: functional
Method in brief: (§2)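 Male ICR mice, 30–40 g, 10–15 per group. Test compound applied in 25 μL acetone/pyridine/water 97:2:1 containing TPA (200 μg/mL) to the inner surface of one ear. Killed with CO2 5 h later; 6-mm ear punch weighed wet for edema. ED50 taken from three-point dose titration curves.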

Mus musculus [4] = assay: Inhibitory effects on arachidonic acid (AA) induced mouse ear edema at a dose of 100 ug/ear; format: functional
Method in brief: (§3)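 Male ICR mice (30–40 g, 10–15 per group). Compound in 25 μL acetone/pyridine/water 97:2:1 with arachidonic acid (50 mg/mL) applied to inner surface of one ear. After 1 h, CO2 sacrifice, 6-mm disk punched, edema measured as change in wet weight versus controls.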

Mus musculus [5] = species on record: Mus musculus; assay: Inhibitory effects on delayed type hypersensitive reaction in mouse ears at a dose of 300 ug/site; format: functional
Method in brief: (§4)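 ICR mice, 10 or 12 per group, sensitized by abdominal swabbing with 0.1 mL antigen in acetone (7% picryl chloride or 1% OXA). DTH response assessed in mouse ears.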

Cavia porcellus [6] = assay: Compound was evaluated for maximization test in guinea pigs and the edema was observed for the experiment 2;4/4; format: functional
Method in brief: (§5)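 Maximization test in guinea pigs with the dorsal neck region clipped and then shaved. Skin reactions were read at 24 and 48 h. Erythema was graded 0–4 and edema 0–3, and values are counts of animals at each grade. Groups held 6 animals, or 4 in the control-paired group.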

Cavia porcellus [7] = species on record: Cavia porcellus; assay: Compound was evaluated for maximization test in guinea pigs and the erythema was observed for the experiment 3;1/2; format: functional; method in brief: as §5
Cavia porcellus [8] = assay: Compound was evaluated for maximization test in guinea pigs and the edema was observed for the experiment 3; format: functional; method in brief: as §5
Cavia porcellus [9] = assay: Compound was evaluated for maximization test in guinea pigs and the edema was observed for the experiment 1; format: functional; method in brief: as §5
Cavia porcellus [10] = species on record: Cavia porcellus; assay: Compound was evaluated for maximization test in guinea pigs and the erythema was observed for the experiment 4;0/2; format: functional; method in brief: as §5
Cavia porcellus [11] = species on record: Cavia porcellus; assay: Compound was evaluated for maximization test in guinea pigs and the erythema was observed for the experiment 1; format: functional; method in brief: as §5
Cavia porcellus [12] = species on record: Cavia porcellus; assay: Compound was evaluated for maximization test in guinea pigs and the erythema was observed for the experiment 2;3/0; format: functional; method in brief: as §5
Cavia porcellus [13] = species on record: Cavia porcellus; assay: Compound was evaluated for maximization test in guinea pigs and the erythema was observed for the experiment 0; format: functional; method in brief: as §5
Cavia porcellus [14] = assay: Compound was evaluated for maximization test in guinea pigs and the edema was observed for the experiment 0; format: functional; method in brief: as §5
Oryctolagus cuniculus [15] = species on record: Oryctolagus cuniculus; assay: Compound was evaluated for primary irritation test by applying at the abraded site and the average score was reported. Number of animals tested =6; format: toxicity, organism-based; conditions: rabbit, in vivo, topical_or_ocular
Method in brief: (§6)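 Rabbit backs shaved and depilated; 0.5 g compound applied to four sites (two intact, two abraded) under gauze for 24 h. Sites examined grossly 24 and 72 h after removing covering; scored by Draize method.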

Oryctolagus cuniculus [16] = species on record: Oryctolagus cuniculus; assay: Compound was evaluated for primary irritation test by applying at the intact site and the average score was reported. Number of animals tested =6; format: toxicity, organism-based; conditions: rabbit, in vivo, topical_or_ocular; method in brief: as §6
Mus musculus [17] = assay: Compound was evaluated for its inhibitory effects on 12-O-tetradecanoylphorbol-13-acetate -induced edema; format: functional; method in brief: as §2
Mus musculus [18] = species on record: Mus musculus; assay: Compound was evaluated for its effective dose to inhibit picryl chloride induced delayed type hypersensitivity; format: functional; method in brief: as §4
Mus musculus [19] = assay: Compound was evaluated for its inhibitory effects on arachidonic acid induced ear edema at a dose of 100 (ug / ear); format: functional; method in brief: as §3
Rattus norvegicus [20] = species on record: Rattus norvegicus; assay: Compound was evaluated for its inhibitory effects on passive cutaneous anaphylaxis in rats at a dose of 2.5 mg/site; format: functional; method in brief: as §1
Mus musculus [21] = species on record: Mus musculus; assay: Compound was evaluated for its effective dose to inhibit oxazolone- induced delayed type hypersensitivity; format: functional; method in brief: as §4

IC50 (Rattus norvegicus [1]) [µg/mL] | SMILES | Inhibition (Rattus norvegicus [2]) [%] | Inhibition (Mus musculus [3]) [%] | Inhibition (Mus musculus [4]) [%] | Inhibition (Mus musculus [5]) [%] | other results
0.013 (≈ 0.028 µM) | Cc1ccc(O)c(NCCCN2CCCN(C(c3ccccc3)c3ccc(Cl)cc3)CC2)c1 (stereo not given) | 36.4 | 87 | 50.3 | – | –
1 (≈ 1.97 µM) | Cc1ccc(O)c(N(CCCN2CCC(C(O)(c3ccccc3)c3ccc(Cl)cc3)CC2)C(C)C)c1 (stereo not given) | 48.3 | 89.3 | 48.5 | 18.7 | –
– | O=[N+]([O-])c1ccc(Cl)c([N+](=O)[O-])c1 | – | – | – | – | Edema (Cavia porcellus [6]): 4; Erythema (Cavia porcellus [7]): 1; Edema (Cavia porcellus [8]): 0; Edema (Cavia porcellus [9]): 0; Erythema (Cavia porcellus [10]): 0; Erythema (Cavia porcellus [11]): 0; Erythema (Cavia porcellus [12]): 3; Erythema (Cavia porcellus [13]): 0; Edema (Cavia porcellus [14]): 0
0.79 (≈ 1.67 µM) | Cc1ccc(O)c(N(CCCN2CCC(C(O)(c3ccccc3)c3ccccc3)CC2)C(C)C)c1 | – | 39.2 | – | – | –
0.12 (≈ 0.267 µM) | Cc1ccc(O)c(NCCCN2CCN(C(c3ccccc3)c3ccc(Cl)cc3)CC2)c1 (stereo not given) | 48.5 | – | 67.7 | 62 | Average score (Oryctolagus cuniculus [15]): 0; Average score (Oryctolagus cuniculus [16]): 0
0.1 (≈ 0.221 µM) | Cc1ccc(O)c(NCCCN2CCN(C(c3ccc(F)cc3)c3ccc(F)cc3)CC2)c1 | 31.7 | – | 51 | 79.2 | ED50 (Mus musculus [17]): 47 µg/mL (≈ 104 µM); ED50 (Mus musculus [18]): 52.9 µg/mL (≈ 117 µM); ED50 (Mus musculus [19]): 107.9 µg/mL (≈ 239 µM); Inhibition (Rattus norvegicus [20]): 51.9%; ED50 (Mus musculus [21]): 47.8 µg/mL (≈ 106 µM); Average score (Oryctolagus cuniculus [15]): 0; Average score (Oryctolagus cuniculus [16]): 0
1.2 (≈ 2.43 µM) | Cc1ccc(O)c(N(CCCN2CCN(C(c3ccc(F)cc3)c3ccc(F)cc3)CC2)C(C)C)c1 | – | 24.2 | – | – | –
0.028 (≈ 0.06 µM) | Cc1ccc(O)c(NCCCN2CCC(OC(c3ccc(F)cc3)c3ccc(F)cc3)CC2)c1 | 39 | 61.8 | 49.8 | 59.3 | –
0.29 (≈ 0.634 µM) | Cc1ccc(O)c(N(CCCN2CCN(C(c3ccccc3)c3ccccc3)CC2)C(C)C)c1 | – | 42.6 | – | – | –
0.045 (≈ 0.112 µM) | Cc1ccc(O)c(NCCN2CCN(C(c3ccccc3)c3ccccc3)CC2)c1 | 32.8 | 75.3 | 48.1 | 62 | –
0.27 (≈ 0.582 µM) | Cc1ccc(O)c(N(C)CCCN2CCN(C(c3ccccc3)c3ccc(Cl)cc3)CC2)c1 (stereo not given) | – | 51.8 | – | – | –
0.3 (≈ 0.698 µM) | Cc1ccc(O)c(N(C)CCCN2CCN(C(c3ccccc3)c3ccccc3)CC2)c1 | – | 50.9 | – | – | –
0.068 (≈ 0.138 µM) | CC(C)(C)c1ccc(O)c(NCCCN2CCN(C(c3ccccc3)c3ccc(Cl)cc3)CC2)c1 (stereo not given) | 12.6 | 82.4 | 38 | 60.6 | –

Reference: ChEMBL document CHEMBL1127556, “Synthesis and topical antiinflammatory and antiallergic activities of antioxidant o-aminophenol derivatives” (J Med Chem, 1994)
